Source: ChEMBL document CHEMBL1126221, “Antimitotic agents: structure-activity studies with some pyridine derivatives” (J Med Chem, 1992)
Several values for one entry are separate records, joined by “and”; a condition that tells them apart may be missing. Equal entries are not always repeated.

Columns and labels:
P388 [1] = assay: Compound was evaluated for antitumor activity against mice implanted with lymphatic leukemia P388 cells (10e6 tumor cells) after intraperitoneal administration of 100 mg/kg per injection (1-5 days); format: functional; conditions: Mus musculus, P388, ip
Summary of the method: (§1)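 Mice implanted ip with 10⁶ lymphocytic leukemia P388 cells; drug given ip on days 1-5. Read-out is % increase in life span (% ILS) versus untreated controls, reported at the highest nontoxic dose tested.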

L1210 [2] = assay: Effect on the mitosis of cultured L1210 cells measured in metaphase at 12 hours and 30 uM concentration; format: functional, Mus musculus
Summary of the method: (§2)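 Cultured L1210 cells were exposed for 12 h to 0, 3, 10, 30, 50 or 100 μM agent. Read-out was the percentage of cells in metaphase.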

L1210 [3] = assay: Effect on the mitosis of cultured L1210 cells measured in metaphase at 12 hours and 3 uM concentration; format: functional, Mus musculus; summary of the method: as §2
L1210 [4] = assay: Concentration required to inhibit proliferation of cultured lymphoid leukemia L1210 cells to 50% growth over 48 hours; format: functional, cell-based; conditions: Mus musculus, L1210, 48 h
Summary of the method: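 Cultured lymphoid leukemia L1210 cells were exposed to agent for 48 h. IC50 is the micromolar concentration that holds proliferation to 50% growth.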

L1210 [5] = assay: Effect on the mitosis of cultured L1210 cells measured in metaphase at 12 hours and 0 uM concentration; format: functional, Mus musculus; summary of the method: as §2
L1210 [6] = assay: Effect on the mitosis of cultured L1210 cells measured in metaphase at 12 hours and 100 uM concentration; format: functional, Mus musculus; summary of the method: as §2
L1210 [7] = assay: Effect on the mitosis of cultured L1210 cells measured in metaphase at 12 hours and 50 uM concentration; format: functional, Mus musculus; summary of the method: as §2
L1210 [8] = assay: Effect on the mitosis of cultured L1210 cells measured in metaphase at 12 hours and 10 uM concentration; format: functional, Mus musculus; summary of the method: as §2
P388 [9] = assay: Compound was evaluated for antitumor activity against mice implanted with lymphatic leukemia P388 cells (10e6 tumor cells) after intraperitoneal administration of 200 mg/kg per injection (1-5 days); format: functional; conditions: Mus musculus, P388, ip; summary of the method: as §1
L1210 [10] = assay: Compound was evaluated for antitumor activity against mice implanted with lymphatic leukemia L1210 cells (10e6 tumor cells) after intraperitoneal administration of 200 mg/kg per injection (1-15 days); conditions: Mus musculus, L1210, ip
HEp-2 = assay: Compound's concentration required to inhibit proliferation of cultured HEP-2 cells to 50% growth during 48 hours.; format: functional, cell-based; conditions: Homo sapiens, HEp-2, 48 h
P388 [11] = assay: Compound was evaluated for antitumor activity against mice implanted with lymphatic leukemia P388 cells (10e6 tumor cells) after intraperitoneal administration of 2 mg/kg per injection (1-5 days); format: functional; conditions: Mus musculus, P388, ip; summary of the method: as §1
P388 [12] = assay: Compound was evaluated for antitumor activity against mice implanted with lymphatic leukemia P388 cells (10e6 tumor cells) after intraperitoneal administration of 200 mg/kg per injection; format: functional; conditions: Mus musculus, P388, ip
P388 [13] = assay: Compound was evaluated for antitumor activity against mice implanted with lymphatic leukemia P388 cells (10e6 tumor cells) after intraperitoneal administration of 200 mg/kg per injection (highest dose tested); format: functional; conditions: Mus musculus, P388, ip
Summary of the method: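 Mice implanted ip with 10⁶ P388 leukemia cells and treated ip on days 1-5. % increase in life span is reported at the highest dose tested.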

[14] = Compound's concentration required to inhibit proliferation of cultured KB cells to 50% growth during 48 hours.; format: functional, cell-based; conditions: Homo sapiens
L1210 [15] = assay: Effect of the compound(25 uM) on DNA synthesis in L1210 cells in culture measured as incorporation of [3H]L-Leu; format: functional, Mus musculus; conditions: in the assay text read “protein synthesis” for “DNA synthesis”
Summary of the method: (§3)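 Cultured L1210 cells were treated with agent at 2.5–50 μM. Labeled precursor incorporation is reported as percent of control: [3H]dThd into DNA, […] into DNA and RNA, and [3H]L-Leu into protein.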

L1210 [16] = assay: Effect of the compound(25 uM) on DNA synthesis in L1210 cells in culture measured as incorporation of [5-3H]-Urd; format: functional, Mus musculus; summary of the method: as §3
L1210 [17] = assay: Effect of the compound(10 uM) on RNA synthesis in L1210 cells in culture measured as incorporation of [5-3H]-Urd; format: functional, Mus musculus; summary of the method: as §3
L1210 [18] = assay: Effect of the compound(25 uM) on RNA synthesis in L1210 cells in culture measured as […]; format: functional, Mus musculus
L1210 [19] = assay: Effect on the mitosis of cultured L1210 cells measured in metaphase t 12 hours and 30 uM concentration; format: functional, Mus musculus; summary of the method: as §2
L1210 [20] = assay: Compound was tested in vivo against mitosis of […] metaphase after 24 hr at 400 mg/kg dose; format: functional, Mus musculus
Summary of the method: (§4)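 Mice implanted ip with L1210 leukemia cells got a single ip injection of test agent or control. Cells were harvested 6, 12 and 24 h after treatment and scored for percentage of cells in metaphase.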

L1210 [21] = assay: Effect of the compound(50 uM) on DNA synthesis in L1210 cells in culture measured as incorporation of [3H]L-Leu; format: functional, Mus musculus; conditions: in the assay text read “protein synthesis” for “DNA synthesis”; summary of the method: as §3
L1210 [22] = assay: Effect of the compound(10 uM) on DNA synthesis in L1210 cells in culture measured as incorporation of [5-3H]-Urd; format: functional, Mus musculus
L1210 [23] = assay: Effect of the compound(50 uM) on DNA synthesis in L1210 cells in culture measured as incorporation of [5-3H]-Urd; format: functional, Mus musculus; summary of the method: as §3
L1210 [24] = assay: Compound was tested in vivo against mitosis of […] metaphase after 6 hr at 600 mg/kg dose; format: functional, Mus musculus; summary of the method: as §4
L1210 [25] = assay: Compound was tested in vivo against mitosis of […] metaphase after 24 hr at 600 mg/kg dose; format: functional, Mus musculus; summary of the method: as §4
P388 [26] = assay: Compound was evaluated for antitumor activity against mice implanted with lymphatic leukemia P388 cells (10e6 tumor cells) after intraperitoneal administration of 240 mg/kg per injection (1-5 days); format: functional; conditions: Mus musculus, P388, ip; summary of the method: as §1
L1210 [27] = assay: Effect on the mitosis of cultured L1210 cells measured ain metaphase t 12 hours and 3 uM concentration; format: functional, Mus musculus; summary of the method: as §2
L1210 [28] = assay: Compound was tested in vivo against mitosis of […] metaphase after 12 hr at 400 mg/kg dose; format: functional, Mus musculus; summary of the method: as §4
L1210 [29] = assay: Effect of the compound(50 uM) on RNA synthesis in L1210 cells in culture measured as incorporation of [5-3H]-Urd; format: functional, Mus musculus; summary of the method: as §3
L1210 [30] = assay: Compound was tested in vivo against mitosis of […] metaphase after 12 hr at 600 mg/kg dose; format: functional, Mus musculus; summary of the method: as §4
L1210 [31] = assay: Effect of the compound(10 uM) on DNA synthesis in L1210 cells in culture measured as incorporation of [3H]L-Leu; format: functional, Mus musculus; conditions: in the assay text read “protein synthesis” for “DNA synthesis”; summary of the method: as §3
L1210 [32] = assay: Effect of the compound(50 uM) on DNA synthesis in L1210 cells in culture measured as incorporation of [3H]dThd; format: functional, Mus musculus; summary of the method: as §3
L1210 [33] = assay: Compound was tested in vivo against mitosis of […] metaphase after 6 hr at 400 mg/kg dose; format: functional, Mus musculus; summary of the method: as §4

CCOC(=O)Nc1cc(NC(C)/C(=N/O)c2cccc([N+](=O)[O-])c2)c([N+](=O)[O-])c(N)n1 (configuration not stated)
ILS at 100 mg/kg (P388 [1]): 25%
Cells in metaphase (L1210 [2]): 2%
Cells in metaphase (L1210 [3]): 4%
IC50 (L1210 [4]): 32 µM
Cells in metaphase (L1210 [5]): 2%
Cells in metaphase (L1210 [6]): 1%
Cells in metaphase (L1210 [7]): 6%
Cells in metaphase (L1210 [8]): 2%

CCOC(=O)Nc1cc(N[C@@H](C)/C(=N\O)c2ccc(O)cc2)c([N+](=O)[O-])c(N)n1
IC50 (L1210 [4]): 26 µM

CCOC(=O)Nc1cc(N[C@@H](C)[C@H](O)c2ccc(O)cc2)c([N+](=O)[O-])c(N)n1
IC50 (L1210 [4]): 12 µM
ILS at 200 mg/kg (P388 [9]): 20%

CCOC(=O)Nc1cc(NC(C)C(O)Cc2ccccc2)c([N+](=O)[O-])c(N)n1 (configuration not stated)
IC50 (L1210 [4]): 53 µM

CCOC(=O)Nc1cc(N[C@@H](C)C(=O)c2ccc(O)cc2)c([N+](=O)[O-])c(N)n1
IC50 (L1210 [4]): 24 µM

CCOC(=O)Nc1cc(N[C@H](C)[C@@H](O)c2ccccc2)c(N)c(N)n1
IC50 (L1210 [4]): 5.9 µM
ILS at 200 mg/kg (P388 [9]): 10%

CCOC(=O)Nc1cc(N[C@H](C)C(=O)c2ccc(O)cc2)c([N+](=O)[O-])c(N)n1
IC50 (L1210 [4]): 44 µM

CCOC(=O)Nc1cc(NC(c2ccccc2)c2ccccc2)c(N)c(N)n1
ILS at 200 mg/kg (L1210 [10]): 0%
IC50 (HEp-2): 0.26 µM

CCOC(=O)Nc1cc(N[C@@H](C)/C(=N/O)c2ccc(O)cc2)c([N+](=O)[O-])c(N)n1
ILS at 2 mg/kg (P388 [11]): 90%
IC50 (L1210 [4]): 6.7 µM

CCOC(=O)Nc1cc(N/N=C/c2ccccc2)c(N)c(N)n1
ILS at 200 mg/kg (P388 [12]): 3%

CCOC(=O)Nc1cc(NC(C)C(O)COc2ccccc2)c(N)c(N)n1 (configuration not stated)
IC50 (L1210 [4]): 21 µM

CCCCC(Nc1cc(NC(=O)OCC)nc(N)c1N)C(C)O (configuration not stated)
IC50 (L1210 [4]): 1.7 µM
ILS at 200 mg/kg (P388 [13]): 45%

CCOC(=O)Nc1cc(NC(CC)C(=O)c2ccccc2)c([N+](=O)[O-])c(N)n1 (configuration not stated)
IC50 (L1210 [4]): > 100 µM

CCOC(=O)Nc1cc(N[C@@H](C)[C@H](O)c2ccc(O)cc2)c(N)c(N)n1
ILS at 100 mg/kg (P388 [1]): 58%
IC50 (L1210 [4]): 0.62 µM

CCOC(=O)Nc1cc(NC(C)C(=O)COc2ccccc2)c([N+](=O)[O-])c(N)n1 (configuration not stated)
IC50 (L1210 [4]): 89 µM

CCOC(=O)Nc1cc(NC(C)C(O)COc2ccccc2)c([N+](=O)[O-])c(N)n1 (configuration not stated)
IC50 (L1210 [4]): 55 µM

CCOC(=O)Nc1cc(NCCc2ccccc2)c([N+](=O)[O-])c(N)n1
IC50 [14]: > 100 µM

CCOC(=O)Nc1cc(NC(C)/C(=N/O)c2ccccc2)c([N+](=O)[O-])c(N)n1 (configuration not stated)
Control (L1210 [15]): 101%
Control (L1210 [16]): 25% and 13%
Control (L1210 [17]): 55%
Control (L1210 [18]): 22%
Cells in metaphase (L1210 [19]): 4%
Cells in metaphase (L1210 [20]): 1.6%
Control (L1210 [21]): 37%
Uridine incorporation into DNA (% of control) (L1210 [22]): 38% and 42%
Control (L1210 [23]): 17%
Cells in metaphase (L1210 [24]): 0.9%
Cells in metaphase (L1210 [25]): 0.4%
ILS at 240 mg/kg (P388 [26]): 80%
IC50 (L1210 [4]): 32 µM
Cells in metaphase (L1210 [27]): 2%
Cells in metaphase (L1210 [5]): 2%
Cells in metaphase (L1210 [28]): 0.8%
Control (L1210 [29]): 24%
Cells in metaphase (L1210 [6]): 5%
Cells in metaphase (L1210 [7]): 14%
Cells in metaphase (L1210 [30]): 1.4%
Control (L1210 [31]): 79%
Cells in metaphase (L1210 [8]): 3%
Control (L1210 [32]): 12%
Cells in metaphase (L1210 [33]): 0.6%

CCOC(=O)Nc1cc(NN(C)C(=N)c2ccccc2)c([N+](=O)[O-])c(N)n1
IC50 (L1210 [4]): > 100 µM

CCOC(=O)Nc1cc(NC(/C(=N/O)c2ccccc2)c2ccccc2)c([N+](=O)[O-])c(N)n1 (configuration not stated)
IC50 (L1210 [4]): 45 µM

CC[C@]1(O)C[C@H]2CN(CCc3c([nH]c4ccccc34)[C@@](C(=O)OC)(c3cc4c(cc3OC)N(C=O)[C@H]3[C@@](O)(C(=O)OC)[C@H](OC(C)=O)[C@]5(CC)C=CCN6CC[C@]43[C@@H]65)C2)C1 [VINCRISTINE]
ILS at 2 mg/kg (P388 [11]): 85%
